Bioassay records (PubChem)
GSTO1 counter: blocks human GSTO1 in RBBP9 counter-screen | AID 1974 | recombinant GSTO1, activity-based probe fluorescence polarization | inhibition, % at 5.96 µM | 300,000 compounds, 1.1% hits;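 active = inhibition above the campaign mean inhibition plus 3 SD, cut at about 35% in these data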;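 also: 0% = GSTO1-1 with DMSO and 100% = wells lacking GSTO1-1 enzyme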
PAD4 FP inh: blocks human protein arginine deiminase 4 | Q9UM07 | recombinant PAD4, RCA probe fluorescence polarization | inhibition, % at 6.36 µM | 330,000 compounds, 0.41% hits | AID 485272;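 active = percent inhibition above a cutoff equal to the mean of all tested compounds plus 3 SD, cut at about 15% in these data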;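 also: 0% = PAD4 with RCA probe and DMSO and 100% = probe without PAD4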
SIAE primary: human SIAE inhibition, primary screen; Q9HAT2; SIAE FP-Rh probe binding, fluorescence polarization; inhibition, % at 9.66 µM; 370,000 compounds, 0.69% hits; AID 1053197;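 active = inhibition above a cutoff: mean of compounds within the control limits plus 3 SD of those, cut at about 17% in these data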;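 also: 0% = plate median of compound wells and 100% = probe without SIAE protein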
Target sequence (Q9HAT2 whole entry, looked up): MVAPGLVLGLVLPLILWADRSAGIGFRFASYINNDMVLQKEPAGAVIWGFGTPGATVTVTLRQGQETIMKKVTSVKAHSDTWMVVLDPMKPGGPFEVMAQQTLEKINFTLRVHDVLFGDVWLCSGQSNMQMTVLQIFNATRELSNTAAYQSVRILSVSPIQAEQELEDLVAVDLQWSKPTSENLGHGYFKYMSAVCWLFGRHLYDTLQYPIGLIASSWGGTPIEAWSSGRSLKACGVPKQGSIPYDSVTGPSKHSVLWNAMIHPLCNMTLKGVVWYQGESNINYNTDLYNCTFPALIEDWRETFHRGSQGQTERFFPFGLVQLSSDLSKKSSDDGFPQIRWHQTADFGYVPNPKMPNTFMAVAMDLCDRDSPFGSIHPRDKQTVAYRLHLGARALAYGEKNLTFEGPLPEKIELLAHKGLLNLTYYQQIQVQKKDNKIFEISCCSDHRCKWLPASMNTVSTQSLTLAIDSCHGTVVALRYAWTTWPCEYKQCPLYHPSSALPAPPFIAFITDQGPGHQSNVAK
RBBP9 inh: blocks human serine hydrolase RBBP9; AID 1515; recombinant RBBP9, FP-Rh probe fluorescence polarization; 220,000 compounds, 0.2% hits; O75884; inhibition, % at 7.94 µM;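 active = inhibition above the campaign mean of all tested compounds plus 3 SD, cut at about 14% in these data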;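 also: plate controls were DMSO wells with RBBP9 for no effect and wells lacking RBBP9 protein for full effect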
Target sequence (O75884 whole entry, looked up): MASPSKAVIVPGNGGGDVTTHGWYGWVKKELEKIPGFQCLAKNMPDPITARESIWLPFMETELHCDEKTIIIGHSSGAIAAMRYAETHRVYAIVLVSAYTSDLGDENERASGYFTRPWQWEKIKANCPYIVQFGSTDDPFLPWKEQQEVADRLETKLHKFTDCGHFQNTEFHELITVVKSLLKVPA
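system = RBBP9 protein | input = RBBP9 at 2.5 µM in dispensed solution, before mixing | measured by = fluorescence polarization (mP), excitation 525 nm, emission 598 nm | incubation = enzyme-compound preincubation 30 min, then probe labeling 45 min, 25 °C | buffer or medium = Tris-NaCl-Pluronic buffer, pH 8.0 | compound = single dose 7.94 µM | also added = FP-Rh probe, 375 nM dispensing solution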
PRMT1 inh: inhibitors of human PRMT1; AID 652257; recombinant PRMT1, activity-based probe fluorescence polarization; 370,000 compounds, 1.3% hits; inhibition, % at 2.79 µM; Q99873;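 active = inhibition above about 21% made by adding two undisclosed values, limit read from the data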
PRMT1 inh conf: confirmation of human PRMT1 inhibitors. shares compounds with PRMT1 inh. recombinant His-PRMT1, activity-based probe fluorescence polarization. inhibition, % at 2.79 µM. 3,300 compounds, 42% hits;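 active = mean inhibition across replicates above the hit cutoff derived for the earlier primary screen, cut at about 22% in these data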
The depositor's hits bear a star; . = no result shown. An excerpt weighted towards active compounds, which were near 2.7% of everything screened.

SMILES	GSTO1 counter	PAD4 FP inh	SIAE primary	RBBP9 inh	PRMT1 inh	PRMT1 inh conf
COc1ccc(CC(=O)NCC2CCCN(Cc3ccccc3OC)C2)cc1 (stereo not drawn)	-2.7	-1.2	-3.4	.	2.3	.
Cc1nccn1CCCNC(=O)c1nc(Cn2cc([N+](=O)[O-])cn2)no1	3.4	-5.4	-16.0	.	-6.9	.
O=[N+]([O-])c1ccc2c(c1)Cc1cc(F)ccc1-2	.	.	-2.5	.	1.4	.
Oc1ccccc1OCc1nc2ccccc2s1	4.4	1.2	8.2	-13.0	28.3*	10.5
CCC(C)[C@H]1CNC(=S)N1CCC12CC3CC(CC(C3)C1)C2 (stereo partly drawn)	-6.0	9.3	0.0	.	0.6	.
Cc1ccc(CNC(=O)CSc2nccn(-c3ccc(C)c(F)c3)c2=O)cc1	3.4	-1.3	1.3	.	36.9*	18.8
CCC(C)(C)n1nnnc1C(c1ccccc1)N1CCc2ccccc2C1 (stereo not drawn)	2.0	-1.2	2.9	-4.3	-2.8	.
CC[n+]1c(C)sc2cc(C)ccc21	2.3	13.7	7.7	-13.1	73.5*	15.9
Cc1ccc(NC(=O)CN2CCOCC2)cc1	7.7	2.1	-6.5	.	-0.7	.
O=C(CCNc1ccc(F)cc1)c1cc2ccccc2o1	-4.0	-9.3	1.8	-6.2	49.0*	41.7*
CCCC[C@@H]1CNC(=O)C(=O)N1CCc1cccc2ccccc12	-3.9	2.6	.	.	.	.
CCc1c(O)nc(SCC(=O)Nc2nc3ccccc3s2)n(-c2ccccc2)c1=O	-3.4	5.9	-0.3	-1.7	38.4*	42.4*
CCN(CC)c1ccc(SS(=O)(=O)O)cc1	20.8	-4.7	7.4	-5.5	75.0*	82.9*
O=C(OC(C(=O)NC1CCCC1)c1ccncc1)C1=Cc2ccccc2OC1 (stereo not drawn)	-10.1	-1.2	-0.2	-3.0	0.8	.
CCOc1cc(C2C(C(=O)O)c3cc(OCC)c(OCC)cc3C(=O)N2C)ccc1O (stereo not drawn)	2.4	1.9	-2.7	1.3	-0.9	.
CC(=O)Nc1ccc(S[C@@H](CCN2CC[C@H](C(C)(C)C)CCC2=O)c2ccccc2)cc1	.	12.1	-4.9	.	44.9*	60.6*
O=C(c1ccc2c(c1)OCO2)[C@@H]1[C@@H]2C(=O)N(C3CCCCC3)C(=O)[C@@H]2C2c3ccccc3C=CN21 (stereo partly drawn)	.	.	2.4	1.2	0.0	.
O=C(O)c1ccc(-n2c(O)c(C=C3N=c4ccccc4=N3)sc2=S)cc1	-3.4	-1.2	-5.6	-2.3	29.5*	21.0
CCOC(=O)c1c(-c2ccc(C)o2)csc1NC(=O)CSc1nnnn1-c1ccccc1	5.6	-0.2	-6.3	-61.6	72.6*	3.9
Cc1cc2c(N=O)c(NO)ccc2[nH]1	21.6	-5.3	.	9.3	.	.
CS(=O)(=O)N1CCC(C(=O)NCCN2CCN(Cc3ccccc3)CC2)CC1	-4.1	0.6	-4.2	1.6	2.5	.
O=C1CCCN1CCC1CCN(C2CC(=O)N(Cc3ccc(N4CCCC4=O)cc3)C2=O)CC1 (stereo not drawn)	-3.1	-4.6	-4.2	-2.3	92.6*	7.2
O=C(NCCCO)c1ccc2nc(-c3ccco3)c(-c3ccco3)nc2c1	.	.	9.0	8.6	34.1*	44.1*
CC(=O)Nc1ccc(SCCN2CC[C@@H](C)CCC2=O)cc1	.	0.6	2.8	.	24.9*	29.8*
O=C1OC(c2ccccc2)=N/C1=C\C=C\c1ccco1	10.5	-0.7	7.2	-6.6	26.2*	7.3
SMILES	GSTO1 counter	PAD4 FP inh	SIAE primary	RBBP9 inh	PRMT1 inh	PRMT1 inh conf
CC(=O)O[C@]1(C(C)=O)CCC2C3C=C(C)C4=CC(=O)CC[C@]4(C)C3CC[C@@]21C (stereo partly drawn)	-0.4	-9.3	1.7	.	-1.8	.
COc1ccc2cc3c(N)c(C(=O)N4CCCC4)sc3nc2c1	5.5	-1.9	-0.1	-4.2	40.8*	-0.1
COc1ccc(N(C(=O)c2ccco2)C(C(=O)NC2CCCCC2)c2cccs2)cc1OC (stereo not drawn)	-0.4	-5.2	3.2	-6.7	0.3	.
Nc1sc2c(c1C(=O)c1ccccc1)CCCC2	6.3	-4.0	4.4	0.5	11.6	.
O=C(CSC1=NCCN1)NC(c1ccccc1)c1ccccc1	-15.9	11.6	2.1	4.7	41.2*	26.3*
O=C1CC(N2CCCCCC2)C(=O)N1c1ccc(F)cc1 (stereo not drawn)	0.4	-4.5	1.2	-6.7	41.3*	29.1*
CC(=O)OCCCNc1cc(SCc2ccco2)c2nonc2c1[N+](=O)[O-]	27.4	-2.0	12.8	0.5	54.0*	13.6
O=C(COC(=O)c1c2c(nc3ccccc13)/C(=C/c1ccco1)CC2)NC1CCCC1	.	.	26.9*	-2.0	34.6*	27.8*
COC(=O)C1C2C=CC3(CN(C4CCCC4)C(=O)C13)O2 (stereo not drawn)	-7.9	-0.8	6.8	-2.4	-3.5	.
CC1(C)Cc2c(c(N3CCOCC3)nc3sc(C(=O)Nc4ccccc4)c(N)c23)CO1	-1.6	-7.0	4.2	.	27.2*	23.5*
NC(=O)c1ccccc1NC(=O)CSC1=NCCS1	34.7	3.2	2.7	.	27.5*	53.3*
COc1ccc(S(=O)(=O)N2CCCCCC2)cc1C(=O)N(C)CCOc1ccc(Cl)cc1	0.1	-3.2	-4.2	.	-1.3	.
O=C(N/N=C\C=C\c1ccc([N+](=O)[O-])o1)c1cccs1	.	.	3.8	.	31.1*	5.5
Cc1cccc(N2C(=O)CC(n3ccnc3)C2=O)c1C (stereo not drawn)	10.4	-0.5	4.8	3.4	36.2*	5.6
COc1ccccc1/C=C/C(=O)c1cc(Br)ccc1OC(=O)c1ccco1	6.7	-3.8	-7.4	-6.5	-2.9	.
NC(=O)CSCc1nc2ccccc2s1	4.6	-5.9	1.8	-5.2	27.2*	20.5
COC(=O)CN1C(=O)CSc2ccc(S(=O)(=O)N3CCC(C)CC3)cc21	.	.	5.7	.	-0.8	.
CCN(CC)c1ccc2cc(-c3nc(-c4ccc(OC)cc4)cs3)c(=O)oc2c1	0.2	-9.7	-6.2	-3.6	44.9*	77.7*
CCOC(=O)c1c(C)nc2sccn12	7.1	-1.2	3.8	-2.2	0.9	.
COC(=O)c1ccc(CCc2cc(O)c(Br)cc2O)cc1	.	.	9.1	.	103.3*	72.0*
Cn1c(=O)c2c([nH]c(=S)n2CCCc2ccccc2)n(C)c1=O	2.2	3.0	6.1	.	40.9*	64.2*
Cc1ccc(NC(=O)CCCN2C(=O)/C(=C/C=C/c3ccccc3)SC2=S)cc1	-35.0	-38.3	-2.5	1.7	-1.1	.
CCS(=O)(=O)Nc1cccc(C(=O)O)c1	2.8	-1.3	.	-3.6	.	.
Oc1ccc2ccccc2c1/C=N/n1cnnc1	5.8	-1.7	1.3	-6.9	5.2	.
O=C(O)/C=C/C(=O)N1N=C(c2ccco2)CC1c1ccco1 (stereo not drawn)	-7.2	-6.3	-6.7	.	43.1*	7.5
COc1ccccc1NC(=O)c1ccccc1Nc1ccccc1	10.7	-0.9	4.0	.	-9.8	.
COC(=O)c1nn(-c2ccc(OC)cc2)c(=O)c2c(N)sc(C)c12	-0.2	-0.2	4.7	3.4	24.9*	-0.4
